Converted amounts (≈) assume the structure as drawn. The source made the active and inactive calls. The rule behind the calls is not given here.
How the values were obtained:
Rhesus monkey [1] = assay: Increase in apoE level in plasma of rhesus monkey at 5 mg/kg, po administered for 2 weeks; format: functional, organism-based; details: Macaca mulatta
Cynomolgus monkey = assay: Increase in triglycerides level in cynomolgus monkey liver at >= 3 mg/kg, po qd administered for 2 weeks; format: ADME, organism-based, Macaca fascicularis; details: in vivo, 336 h
Rhesus monkey [2] = assay: Increase in hepatic fat content in rhesus monkey at 5 mg/kg, po qd for 2 weeks by magnetic resonance spectroscopic imaging method relative to vehicle control; format: ADME, organism-based, Macaca mulatta; details: in vivo, 336 h
Rhesus monkey [3] = assay: Increase in apoE level in CSF of rhesus monkey at 5 mg/kg, po administered for 2 weeks; format: functional, organism-based; details: Macaca mulatta
Method in brief: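 Rhesus monkeys were dosed orally once daily for 2 weeks after randomisation on baseline lipids, liver enzymes and liver fat. CSF was taken by lumbar puncture at baseline and at trough after the last dose, and apoE was measured against baseline.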

[4] = biological target: T1, Oxysterols receptor LXR-beta (Homo sapiens, UniProt P55055); assay: Agonist activity at GST-tagged LXRbeta-LBD (unknown origin) by LanthaScreen TR-FRET liver X receptor coactivator assay
T1 sequence (P55055 whole entry): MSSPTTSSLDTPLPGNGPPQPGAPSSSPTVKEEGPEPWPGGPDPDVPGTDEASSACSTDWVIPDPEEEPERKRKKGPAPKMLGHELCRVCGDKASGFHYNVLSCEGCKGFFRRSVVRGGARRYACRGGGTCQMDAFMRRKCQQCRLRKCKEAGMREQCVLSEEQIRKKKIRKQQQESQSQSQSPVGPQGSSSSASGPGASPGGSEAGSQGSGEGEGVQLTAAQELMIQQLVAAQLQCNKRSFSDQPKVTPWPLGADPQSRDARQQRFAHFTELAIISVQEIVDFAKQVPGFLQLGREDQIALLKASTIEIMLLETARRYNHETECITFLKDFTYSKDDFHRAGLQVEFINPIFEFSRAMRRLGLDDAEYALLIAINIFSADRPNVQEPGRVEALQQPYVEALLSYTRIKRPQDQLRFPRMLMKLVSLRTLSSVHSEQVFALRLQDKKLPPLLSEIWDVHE
Method in brief: (§1)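 Cofactor recruitment assay using the ligand binding domains of LXRβ or LXRα. The read-out was EC50 and Emax, with Emax relative to a full agonist control.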

[5] = Solubility of the compound at pH 2; format: physicochemical; details: buffer
[6] = biological target: T2, Oxysterols receptor LXR-beta (Homo sapiens) (UniProt P55055); assay: Agonist activity at GST-tagged LXRbeta-LBD (unknown origin) by LanthaScreen TR-FRET liver X receptor coactivator assay relative to T1317; method in brief: as §1
T2 sequence (whole entry): T1 sequence (P55055 whole entry)

[7] = biological target: T3, Oxysterols receptor LXR-alpha (Homo sapiens, UniProt Q13133); assay: Agonist activity at GST-tagged LXRalpha-LBD (unknown origin) by LanthaScreen TR-FRET liver X receptor coactivator assay; method in brief: as §1
T3 sequence (Q13133 whole entry): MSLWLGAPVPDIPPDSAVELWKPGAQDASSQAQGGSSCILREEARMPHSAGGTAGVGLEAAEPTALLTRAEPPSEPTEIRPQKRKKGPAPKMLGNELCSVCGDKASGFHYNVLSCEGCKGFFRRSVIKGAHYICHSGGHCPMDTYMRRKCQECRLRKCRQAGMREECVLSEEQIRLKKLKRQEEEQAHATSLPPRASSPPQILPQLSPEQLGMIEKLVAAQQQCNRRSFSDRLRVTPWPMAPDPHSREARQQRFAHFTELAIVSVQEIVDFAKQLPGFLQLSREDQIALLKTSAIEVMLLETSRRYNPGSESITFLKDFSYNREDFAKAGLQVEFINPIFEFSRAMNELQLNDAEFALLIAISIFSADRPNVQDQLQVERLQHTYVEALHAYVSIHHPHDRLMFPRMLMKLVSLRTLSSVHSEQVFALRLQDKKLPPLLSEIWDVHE

[8] = biological target: T4, Oxysterols receptor LXR-alpha (Homo sapiens) (UniProt Q13133); assay: Agonist activity at GST-tagged LXRalpha-LBD (unknown origin) by LanthaScreen TR-FRET liver X receptor coactivator assay T1317; method in brief: as §1
T4 sequence (whole entry): T3 sequence (Q13133 whole entry)

[9] = biological target: T4, Oxysterols receptor LXR-alpha (Homo sapiens); assay: (§2) Agonist activity at LXRalpha (unknown origin) expressed in human HepG2 cells co-expressing ABCA1 promoter measured after 48 hrs by cell-based transactivation assay
[10] = biological target: T3, Oxysterols receptor LXR-alpha; assay: as §2
[11] = biological target: T1, Oxysterols receptor LXR-beta; assay: (§3) Agonist activity at LXRbeta (unknown origin) expressed in human H4 cells co-expressing ABCA1 promoter measured after 48 hrs by cell-based transactivation assay
[12] = biological target: T2, Oxysterols receptor LXR-beta (Homo sapiens); assay: as §3

| SMILES | Activity (Rhesus monkey [1]) | Activity (Cynomolgus monkey) | fold change (FC) (Rhesus monkey [2]) | Activity (Rhesus monkey [3]) | EC50 [4] [µM] | solubility [5] [µM] | Emax [6] [%] | EC50 [7] [µM] | Emax [8] [%] | Emax [9] [%] | EC50 [10] [µM] | EC50 [11] [µM] | Emax [12] [%] |
| --- | --- | --- | --- | --- | --- | --- | --- | --- | --- | --- | --- | --- | --- |
| CC(C)(O)CNC(=O)Nc1ccc(C(=O)N2CCN(Cc3ccc(C(O)(C(F)(F)F)C(F)(F)F)cc3)CC2)cc1F | Active | Toxic | 4 | inactive | – | – | – | – | – | – | – | – | – |
| CN(C)C(=O)c1ccc(-c2cnc(N3CCN(C(=O)[C@](O)(c4ccccc4)C(F)(F)F)CC3)c(C#N)c2)cc1Cl | – | – | – | – | 0.008 | 3 (≈ 1.72 µg/mL) | 67 | 0.041 | 62 | 66 | 0.045 | 0.007 | 64 |
| CC(C)[C@](O)(C(=O)N1CCC(C2CCN(c3ccc(C(=O)N(C)C)c(Cl)c3)CC2)CC1)C(F)(F)F | – | – | – | – | – | – | – | – | – | 31 | 2 | 0.84 | 117 |

Reference: ChEMBL document CHEMBL3808288, “Identification and in Vivo Evaluation of Liver X Receptor β-Selective Agonists for the Potential Treatment of Alzheimer's Disease” (J Med Chem, 2016)
